Columns and labels:
[1] = test system: A549; test: Cytotoxicity against human A549 cells after 3 days by SRB assay; type: functional, cell-based; conditions: A549, 72 h
[2] = test system: SK-OV-3; test: Cytotoxicity against human SKOV3 cells after 3 days by SRB assay; type: functional, cell-based; conditions: SK-OV-3, 72 h
[3] = test system: SK-MEL-2; test: Cytotoxicity against human SK-MEL-2 cells after 3 days by SRB assay; type: functional, cell-based; conditions: SK-MEL-2, 72 h
[4] = test system: XF498; test: Cytotoxicity against human XF498 cells after 3 days by SRB assay; type: functional, cell-based; conditions: XF498, 72 h
[5] = test system: HCT-15; test: Cytotoxicity against human HCT15 cells after 3 days by SRB assay; type: functional, cell-based; conditions: HCT-15, 72 h
[6] = test system: SNU-638; test: Cytotoxicity against human SNU638 cells after 3 days by SRB assay; type: functional, cell-based; conditions: SNU-638, 72 h
[7] = test system: HT-1080; test: Cytotoxicity against human HT1080 cells after 3 days by SRB assay; type: functional, cell-based; conditions: HT-1080, 72 h
[8] = test system: HL-60; test: Cytotoxicity against human HL60 cells after 3 days by SRB assay; type: functional, cell-based; conditions: HL-60, 72 h
[9] = target: DNA topoisomerase 2-alpha (Homo sapiens, UniProt P11388); test: Inhibition of human recombinant topoisomerase 2 by decatenation assay
DNA topoisomerase 2-alpha, sequence (P11388 whole entry): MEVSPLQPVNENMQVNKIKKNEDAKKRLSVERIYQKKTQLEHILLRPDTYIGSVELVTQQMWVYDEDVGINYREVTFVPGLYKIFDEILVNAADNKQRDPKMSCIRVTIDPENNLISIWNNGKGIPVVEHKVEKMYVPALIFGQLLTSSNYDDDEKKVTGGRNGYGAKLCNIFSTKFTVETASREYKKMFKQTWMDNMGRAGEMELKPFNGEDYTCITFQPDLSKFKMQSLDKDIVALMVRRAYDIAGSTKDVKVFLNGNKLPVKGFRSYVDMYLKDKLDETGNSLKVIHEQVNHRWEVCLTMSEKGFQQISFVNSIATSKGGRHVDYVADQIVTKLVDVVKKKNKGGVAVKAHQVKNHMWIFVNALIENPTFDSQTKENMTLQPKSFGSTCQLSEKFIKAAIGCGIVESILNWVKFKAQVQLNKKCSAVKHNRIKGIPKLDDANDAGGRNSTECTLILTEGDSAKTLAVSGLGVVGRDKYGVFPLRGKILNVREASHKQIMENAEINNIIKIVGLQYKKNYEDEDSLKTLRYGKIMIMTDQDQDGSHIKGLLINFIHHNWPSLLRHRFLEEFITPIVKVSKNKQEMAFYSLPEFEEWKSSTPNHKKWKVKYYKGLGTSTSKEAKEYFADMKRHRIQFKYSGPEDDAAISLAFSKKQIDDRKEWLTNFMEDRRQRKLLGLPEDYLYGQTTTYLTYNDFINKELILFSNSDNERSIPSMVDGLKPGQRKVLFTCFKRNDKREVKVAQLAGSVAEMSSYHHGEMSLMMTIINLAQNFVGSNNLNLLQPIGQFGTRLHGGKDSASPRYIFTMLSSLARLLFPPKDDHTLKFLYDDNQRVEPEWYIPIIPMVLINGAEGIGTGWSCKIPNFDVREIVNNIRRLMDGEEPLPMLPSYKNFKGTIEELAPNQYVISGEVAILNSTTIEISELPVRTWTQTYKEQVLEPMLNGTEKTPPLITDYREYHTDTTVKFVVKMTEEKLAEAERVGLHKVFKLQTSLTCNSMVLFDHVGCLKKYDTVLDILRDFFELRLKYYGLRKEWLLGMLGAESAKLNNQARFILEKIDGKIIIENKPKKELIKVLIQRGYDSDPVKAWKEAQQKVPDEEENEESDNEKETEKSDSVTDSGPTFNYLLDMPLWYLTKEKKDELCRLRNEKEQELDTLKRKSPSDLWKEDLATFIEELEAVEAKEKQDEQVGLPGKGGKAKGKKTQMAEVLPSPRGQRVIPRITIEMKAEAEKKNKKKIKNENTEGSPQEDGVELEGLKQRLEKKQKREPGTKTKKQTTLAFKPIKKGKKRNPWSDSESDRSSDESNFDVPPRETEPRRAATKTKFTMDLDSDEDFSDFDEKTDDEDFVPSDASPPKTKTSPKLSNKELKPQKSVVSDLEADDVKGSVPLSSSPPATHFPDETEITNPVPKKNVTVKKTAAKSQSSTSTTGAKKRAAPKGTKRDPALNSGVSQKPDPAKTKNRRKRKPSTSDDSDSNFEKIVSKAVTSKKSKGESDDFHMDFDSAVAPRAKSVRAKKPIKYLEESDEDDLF
How it was run: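 One unit of human recombinant topo II (the amount that fully decatenates 200 ng kDNA) with 200 ng kinetoplast DNA in 50 mM Tris-HCl pH 8, 120 mM KCl, 10 mM MgCl2, 0.5 mM ATP, 0.5 mM DTT, 30 µg/mL BSA. Drug stocks in DMSO. 10 min at 37 °C, stopped with sarkosyl loading dye. Decatenation read on 1% agarose gel in TBE.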

Row | IC50 [9] [nM] | Compound | IC50 [1] [nM] | IC50 [2] [nM] | IC50 [3] [nM] | IC50 [4] [nM] | IC50 [5] [nM] | IC50 [6] [nM] | IC50 [7] [nM] | IC50 [8] [nM]
1 | 49000 | CCCn1nnc2c1C(=O)c1cnncc1C2=O | 26 | 14 | 20 | 85 | 176 | 212 | 75 | 83
2 | 28600 | COc1ccc(Cn2nnc3c2C(=O)c2cnncc2C3=O)cc1 | 54 | 12 | 41 | 118 | 59 | 257 | 330 | 130
3 | 39000 | Cn1nnc2c1C(=O)c1cnncc1C2=O | 4 | 3 | 8 | 35 | 103 | 241 | 73 | 82
4 | 55600 | Cn1nc2c(n1)C(=O)c1cnncc1C2=O | 2 | 0.4 | 2 | 4 | 20 | 54 | 7.8 | 124
5 | 52800 | O=C1c2cnncc2C(=O)c2[nH]nnc21 | 9020 | 7640 | > 10000 | > 10000 | > 10000 | > 5000 | > 5000 | > 5000
6 | 64800 | CCCCn1nc2c(n1)C(=O)c1cnncc1C2=O | 18 | 17 | 15 | 19 | 18 | 50 | 30 | 151
7 | 33300 | CC(C)n1nnc2c1C(=O)c1cnncc1C2=O | 32 | 49 | 16 | 49 | 33 | 57 | 114 | 50
8 | 43200 | CCCCn1nnc2c1C(=O)c1cnncc1C2=O | 81 | 21 | 23 | 181 | 177 | 155 | 99 | 89
9 | 19400 | CC(C)Cn1nc2c(n1)C(=O)c1cnncc1C2=O | 19 | 43 | 15 | 19 | 29 | 14 | 85 | 38
10 | 44400 | CCCn1nc2c(n1)C(=O)c1cnncc1C2=O | 19 | 9 | 9 | 18 | 18 | 43 | 33 | 157
11 | 29800 | CC(C)Cn1nnc2c1C(=O)c1cnncc1C2=O | 110 | 190 | 66 | 140 | 110 | 69 | 77 | 75
12 | 54500 | CC(C)n1nc2c(n1)C(=O)c1cnncc1C2=O | 9 | 31 | 7 | 14 | 14 | 11 | 55 | 18
13 | 61500 | CCn1nc2c(n1)C(=O)c1cnncc1C2=O | 18 | 3 | 4 | 17 | 18 | 46 | 204 | 90
14 | 55600 | CCn1nnc2c1C(=O)c1cnncc1C2=O | 6 | 3 | 8 | 34 | 39 | 126 | 68 | 56
15 | – | COc1cccc2c1C(=O)c1c(O)c3c(c(O)c1C2=O)C[C@@](O)(C(=O)CO)C[C@@H]3O[C@H]1C[C@H](N)[C@H](O)[C@H](C)O1 [DOXORUBICIN] | – | 41 | 19 | 44 | 251 | 52 | 22 | 44
16 | – | COc1cc([C@@H]2c3cc4c(cc3[C@@H](O[C@@H]3O[C@@H]5CO[C@@H](C)O[C@H]5[C@H](O)[C@H]3O)[C@H]3COC(=O)[C@H]23)OCO4)cc(OC)c1O [ETOPOSIDE] | 1160 | 4280 | 5720 | 3480 | 2800 | 230 | 250 | 370
